# Assay outcomes: PubChem, several laboratories
# TROY NFkB inh = inhibitors of TROY-driven NF-kB signaling, primary screen, Q293 LMP1-TROYcd cells, NF-kB luciferase, uHTS | inhibition, % at 10 µM | 360,000 compounds, 0.98% hits | Q293 LMP1-TROYcd NF-kB luciferase reporter, 4 h;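 active means compounds whose plate-normalised and pattern-corrected inhibition of the luciferase reporter signal at the single screening dose is 50% or more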
# LGR2 inh = inhibitors of bursicon-induced LGR2 CRE-luciferase signal, primary screen, cell-based, HEK293, CRE-luciferase reporter, bursicon stimulation | 380,000 compounds, 0.35% hits | AID 720647, 2013 | inhibition, % at 9.99 µM | bursicon-stimulated, 4 h;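 active means drop in luminescence signal, shown as inhibition above about 50% in the replicate tests, limit read from the data, passing the limit was not always enough; inconclusive means probably only some replicates passing the limit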;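 further: agonist challenge used bursicon conditioned medium at about half maximal strength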
# TWEAK-Fn14 inh = inhibitors of TWEAK-Fn14 signaling, primary screen, luciferase reporter cells, uHTS. 360,000 compounds, 2% hits. inhibition, % at 10 µM. TWEAK-stimulated Fn14 reporter cells, luciferase luminescence, 8 h; in the data active means inhibition above about 50%
# XiGFP reactiv = activators of inactive X chromosome reactivation, primary screen, imaging, XiGFP fibroblasts, GFP high-content imaging, set 2 | XiGFP mouse fibroblasts, % GFP-positive cells imaging, 3 d; cells co-treated with 5-aza-dC sensitizer; scaled so ellipticine positive control = 100% | activation, % at 7.58 µM | 360,000 compounds, 0.055% hits | AID 743238, 2013;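 active means mean normalized replicate activation at least 10% and every replicate at or above 10%; inconclusive means only one of the two criteria met; inactive means mean below 10% and not all replicates reach 10%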;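 further: 0% = median of on-plate neutral control wells and 100% = ellipticine 6 µM median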
#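 System: SV40-immortalized XiGFP fibroblast cells, line 68-5-11 / Incubation: 3-day compound exposure, then 15 min fixation at room temperature / Compound: single concentration per compound, delivered by pin transfer / Buffer or medium: DMEM plus 5-aza-dC sensitizer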
# CaV13 FRET inh = Disruptors of the CACNA1D IQ motif to Ca2+-dependent inactivation inhibitor domain association, primary screening, Förster resonance energy transfer in intact living … | inhibition, % at 12.3 µM | HEK cells, CFP/YFP FRET ICDI-IQ, plate reader, 10 min; percent FRET-ratio fall versus neutral wells | 340,000 compounds, 0.098% hits;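 active means mean replicate inhibition of at least 30% and at least 1% of replicates passing that level; inconclusive means only one of the two criteria is met; inactive means neither criterion is met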;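 further: 0% = median of the neutral control wells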
# * marks the source's active call; other numbers are inactive results; ? = inconclusive; nt = no result given. This is a sample that favours compounds with a hit; in the whole collection about 2% have one here.
SMILES,TROY NFkB inh,LGR2 inh,TWEAK-Fn14 inh,XiGFP reactiv,CaV13 FRET inh
CC(=O)c1c(C)[nH]c(C(=O)Nc2nc(C)cs2)c1C,65*,nt,94*,1,-2
CCN1C=CC(=C2C(=O)c3ccccc3C2=O)C=C1,68*,nt,101*,nt,-8
Cc1ccc(S(=O)(=O)c2nc(-c3ccccc3)oc2NCCCN2CCOCC2)cc1,-19,-46,-14,0,-5
COc1ccccc1NC(=O)C1CCCN1S(=O)(=O)c1cccc2nsnc12 (configuration not stated),-11,nt,-1,nt,nt
COC(=O)C1=C(C)N(Cc2cccc(C(F)(F)F)c2)C(=NCc2ccc(C(F)(F)F)cc2)NC1c1ccccc1 (configuration not stated),nt,15,nt,0,-5
CN1[C@@H]2c3ccc(-c4cccnc4)c(=O)n3C[C@@H]2[C@@H](CO)[C@@H]1C(=O)NCC1CCCCC1,nt,1,nt,0,nt
COC(=O)C[C@H]1CC[C@H]2[C@H](COc3ccc(NS(C)(=O)=O)cc3C(=O)N2C)O1,nt,9,nt,0,nt
Cc1ccc(C(=O)Nc2ncc([N+](=O)[O-])s2)cc1,80*,nt,100*,0,-5
CCOc1ccc(N=Cc2c(O)c3ccccc3oc2=O)cc1,29,-41,5,2,-3
CCOC(=O)c1c2c(n(C)c1C)C(=O)C(=O)c1ccc(Br)cc1-2,45,nt,87*,nt,-4
O=[N+]([O-])c1ccc(Sc2nccn2Cc2ccccc2)c([N+](=O)[O-])c1,24,13,69*,nt,-9
COc1ccc(NC(=O)Cn2ncc(Cl)c(Cl)c2=O)cc1S(=O)(=O)N1CCOCC1,-2,-14,74*,1,-5
CCC(=O)N[C@H]1CC[C@H](CC(=O)NCc2ccccc2OC)O[C@@H]1CO,nt,3,nt,0,nt
O=C(NNc1nc2ccccc2s1)Nc1ccc(F)cc1,45,-82,65*,0,-2
CC(C)(C)OC(=O)NCCCCCNC(=O)c1[nH]cnc1C(=O)Nc1ccc(Cl)cc1,57*,14,62*,0,-11
C[C@@H]1CN([C@@H](C)CO)C(=O)c2cc(NC(=O)C3CCCCC3)ccc2O[C@@H](C)CCCCO[C@@H]1CN(C)C(=O)Cc1ccccc1,nt,-4,nt,0,nt
COc1ccc(NC(=S)Nc2cccc(Cl)c2)cc1OC,-22,-2,-19,0,-7
O=C(C[C@@H]1C[C@H]2c3cc(NC(=O)C4CCC4)ccc3O[C@H]2[C@H](CO)O1)NCc1cc(F)ccc1F,nt,3,nt,0,nt
Oc1c(C(Nc2nc3ccccc3s2)c2ccco2)ccc2cccnc12 (configuration not stated),14,nt,57*,nt,-2
CC(C)N(C(C)C)S(=O)(=O)c1ccc(N2CCc3ccccc3C2)nc1,49,14,58*,0,-8
CCn1cc(S(=O)(=O)Nc2ccc3c(c2)OCCO3)cn1,86*,25,88*,0,-3
O=C(C=Cc1ccccc1Cl)c1ccccc1,-46,-43,-3,0,-16
C[C@@H]1CN([C@@H](C)CO)C(=O)c2c(c3ccccc3n2C)-c2ccccc2CO[C@@H]1CN(C)Cc1ccc(Oc2ccccc2)cc1,nt,9,nt,0,nt
CC(C)c1cccc(C(C)C)c1NC(=O)OC1CCCCC1,58*,2,-2,0,-8
CCCCNS(=O)(=O)c1ccc(NC(=O)C(Sc2ccccc2)c2ccccc2)cc1 (configuration not stated),43,13,63*,0,-4
SMILES,TROY NFkB inh,LGR2 inh,TWEAK-Fn14 inh,XiGFP reactiv,CaV13 FRET inh
CCN1CCN(Cc2ccc(NC(=O)Nc3ccc(OC)cc3)cc2)CC1,-29,-10,-16,0,17
CCC(C)n1c(NC(=O)c2ccccc2)c(C#N)c2nc3ccccc3nc21 (configuration not stated),58*,-7,42,nt,nt
CCC(=O)Nc1ccc2c(c1)ncn2-c1ccc(C)cc1,-80,-35,16,0,0
COc1ccccc1C(=O)NNC(=O)c1cccc(O)c1,-11,39,39,0,-5
CO[C@@H]1CN(C)C(=O)c2cc(NC(C)=O)ccc2OC[C@H](C)N(CC2CC2)C[C@H]1C,nt,-15,nt,0,nt
c1ccc2c(c1)CCN(c1ncnc3c1[nH]c1ccccc13)C2,48,nt,85*,nt,-4
COc1cccc(NC(=O)N[C@H]2CC[C@H](CC(=O)NCc3ccncn3)O[C@@H]2CO)c1,nt,-11,nt,-1,nt
O=S(=O)(Nc1ccc2c(c1)OCCO2)c1cccc2nsnc12,84*,5,95*,nt,nt
O=C1NC2(NN1c1ccccc1)C1CC3CC(C1)CC2C3 (configuration not stated),nt,15,88*,nt,-5
CCOc1ccc(-c2cn3ccccc3n2)cc1,-6,74*,62*,0,0
O=C1C(=Cc2ccccn2)CCc2ccccc21,-25,5,54*,0,-6
CCOC(=O)c1c(C)[nH]c(/C(C)=N/O)c1C,-1,nt,10,nt,-5
C/C=C/c1ccc2c(c1)O[C@@H](CN(C)C(=O)NC(C)C)[C@@H](C)CN([C@@H](C)CO)S2(=O)=O,nt,-5,nt,-1,nt
Cc1ccc(C(=O)C[n+]2cccc3ccccc32)cc1,50*,nt,32,nt,-6
C[C@H](CO)N1C[C@H](C)[C@@H](CN(C)C(=O)Nc2cccc3ccccc23)Oc2c(NC(=O)Nc3ccc4c(c3)OCO4)cccc2C1=O,nt,3,nt,0,nt
O=[N+]([O-])c1ccc(N=NN(CCO)CCO)cc1,-8,-14,-2,0,-5
CN(c1cccc(Cl)c1)S(=O)(=O)c1cccc(C(=O)Nc2nc3ccccc3[nH]2)c1,35,?,74*,0,-5
Cc1cc(/C=N/NC(=O)c2cccs2)c(C)n1-c1ccccc1,63*,nt,80*,nt,nt
CN1[C@H](C(=O)NCCN2CCCCC2)[C@@H](CO)[C@@H]2Cn3c(ccc(-c4ccc(F)cc4)c3=O)[C@@H]21,nt,-15,nt,1,nt
CN(C)c1ccc(-n2cccc2/C=C/[N+](=O)[O-])cc1,-31,nt,60*,1,-7
